Assay results reported in ChEMBL document CHEMBL4041519, “Design, synthesis and SAR analysis of potent BACE1 inhibitors: Possible lead drug candidates for Alzheimer's disease” (Eur J Med Chem, 2017).

Legend:
Beta-secretase 1 [1] = molecular target: T1, Beta-secretase 1 (Homo sapiens, UniProt P56817); assay: Inhibition of recombinant human BACE1 (1 to 460 residues) expressed in baculovirus infected insect cells using rhodamine-EVNLDAEFK peptide as substrate measured after 60 mins by FRET assay
Procedure, shortened: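 Enzyme 1 U/mL in 50 mM sodium acetate pH 4.5 with 750 nM substrate (Swedish-mutant peptide, KM 20 µM); screening at 30, 10, 3, 1 and 0.3 µM, 3.3% DMSO final. Incubated in the dark at 25 °C, stopped with 2.5 M sodium acetate; fluorescence ex 545/em 585 nm. IC50 from nonlinear fit of RFU/h versus log concentration; mean of 3 experiments.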

Beta-secretase 1 [2] = molecular target: T1, Beta-secretase 1; assay: Inhibition of BACE1 in human H4 cells expressing human APP K595N/M596L double mutant assessed as decrease in amyloid beta 42 and amyloid beta 40 level after overnight incubation by ELISA method; assay type: cell-based; settings: for inhibition: concentration not given here
Procedure, shortened: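 H4 neuroglioma cells seeded 2x10^5 per well, grown 24 h (5% CO2, humidified), then exposed overnight to increasing compound concentrations; 1% DMSO negative control, R-flurbiprofen positive control. Supernatant Aβ42 and Aβ40 captured with biotinylated 4G8 plus C-terminal-specific rabbit antibodies, streptavidin magnetic beads, electrochemiluminescence readout. EC50 = concentration halving Aβ production; mean of ≥3 experiments ± SD.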

T1 sequence (P56817 whole entry, the tested form may be a part): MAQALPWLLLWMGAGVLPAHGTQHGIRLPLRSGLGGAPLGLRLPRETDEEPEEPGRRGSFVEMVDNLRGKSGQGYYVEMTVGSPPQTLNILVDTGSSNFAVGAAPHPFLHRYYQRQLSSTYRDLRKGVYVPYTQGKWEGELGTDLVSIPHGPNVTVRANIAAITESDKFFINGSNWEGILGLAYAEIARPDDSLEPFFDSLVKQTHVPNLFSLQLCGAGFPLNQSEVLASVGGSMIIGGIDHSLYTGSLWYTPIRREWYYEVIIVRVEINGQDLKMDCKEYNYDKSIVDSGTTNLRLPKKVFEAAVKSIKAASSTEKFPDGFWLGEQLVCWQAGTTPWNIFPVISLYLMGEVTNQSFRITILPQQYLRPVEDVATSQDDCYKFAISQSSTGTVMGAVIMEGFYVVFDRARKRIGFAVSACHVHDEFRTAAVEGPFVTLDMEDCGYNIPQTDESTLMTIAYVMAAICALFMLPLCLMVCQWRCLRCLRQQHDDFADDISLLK

SMILES	IC50 (Beta-secretase 1 [1])	EC50 (Beta-secretase 1 [2])	inhibition (Beta-secretase 1 [2])
O=C(Nc1cccnc1)c1cccc(-c2cnc(-c3c[nH]c4ccccc34)[nH]2)c1	310 nM	880 nM	42%
O=C(Nc1ccccc1)c1cccc(-c2cnc(-c3c[nH]c4ccccc34)[nH]2)c1	110 nM	1210 nM	64%
O=C(Nc1ccc(F)cc1)c1cccc(-c2cnc(-c3c[nH]c4ccccc34)[nH]2)c1	98 nM	1330 nM	69%
O=C(Nc1cccc(-c2cnc(-c3c[nH]c4ccccc34)[nH]2)c1)c1cccnc1	220 nM	480 nM	75%
O=C(Nc1ccncc1)c1cccc(-c2cnc(-c3c[nH]c4ccccc34)[nH]2)c1	660 nM	590 nM	70%

Next, values leading:

IC50 (Beta-secretase 1 [1])	EC50 (Beta-secretase 1 [2])	inhibition (Beta-secretase 1 [2])	SMILES
75 nM	810 nM	86%	Fc1ccc(-c2cnc(-c3cccc(-c4cnc(-c5c[nH]c6cc(F)ccc56)[nH]4)c3)[nH]2)cc1
180 nM	670 nM	77%	Fc1ccc(-c2cnc(-c3cccc(-c4cnc(-c5c[nH]c6cc(OC(F)(F)F)ccc56)[nH]4)c3)[nH]2)cc1
120 nM	290 nM	87%	Fc1ccc2nc(-c3cccc(-c4cnc(-c5c[nH]c6cc(OC(F)(F)F)ccc56)[nH]4)c3)[nH]c2c1
130 nM	410 nM	82%	O=C(Nc1cccc(-c2cnc(-c3c[nH]c4cc(F)ccc34)[nH]2)c1)c1cccnc1
85 nM	350 nM	90%	Fc1ccc2nc(-c3cccc(-c4cnc(-c5c[nH]c6cc(F)ccc56)[nH]4)c3)[nH]c2c1
